# Measurements gathered from unrelated publications.
# Each line is one published result; the experiments were not run side by side.
Structure (SMILES),organism,assay,system,conditions,measurement,result
C[C@@H](c1ncncc1F)[C@](O)(Cn1cncn1)c1ccc(F)cc1F,Acanthamoeba castellanii,"parasite growth, resazurin",,7 days,IC50,21.6 µM
N#Cc1cc(-c2nc3ccccc3s2)c(=O)n(NS(=O)(=O)c2ccccc2)c1N,Human mastadenovirus B,plaque formation,HEp-2,,IC50,110 µg/mL
CCc1cc(Nc2cc(=O)n(CCCCO)c(=O)[nH]2)ccc1C,Lacticaseibacillus casei,"microbial growth, agar dilution",,48 h,MIC,32 µg/mL
Cc1ccc(C(=O)ON=C2C=C(C(C)(C)C)C(=O)C(C(C)(C)C)=C2)cc1,Toxoplasma gondii,"parasite growth, fluorescence",,"5 days, intracellular",IC50,13 µM
Cc1nc2sccn2c1C(=O)N1CCN(CCn2cc(-c3ccc(C(C)(C)C)cc3)nn2)CC1,Mycolicibacterium smegmatis,microbial growth,,72 h,IC50,> 128 µM
COc1cc2[nH]c3cc(Oc4ccc(OC(F)(F)F)cc4)ccc3c(=O)c2cc1F,Toxoplasma gondii,parasite growth,,"72 h, intracellular",EC50,0.00063 µM
CCc1nc(N)nc(N)c1-c1ccc(Cl)cc1,Toxoplasma gondii,parasite growth,human Fibroblast,intracellular,IC50,16.1 µM
CC(C)(C)C1=CC(=NNC(=O)C2CCCCC2)C=C(C(C)(C)C)C1=O,Toxoplasma gondii,"parasite growth, fluorescence",,"5 days, intracellular",IC50,> 100 µM
OC[C@H]1O[C@@H](n2ccc3c(O)ncnc32)[C@H](O)[C@@H]1O,Toxoplasma gondii,parasite growth,human Fibroblast,intracellular,IC50,36.1 µM
O=c1[nH]c(NCc2ccc(Cl)c(Cl)c2)nc2ncn(CCCCCN3CCOCC3)c12,Lacticaseibacillus casei,"microbial growth, agar dilution",,48 h,MIC,16 µg/mL
O=C1C(O)=C([C@H]2CC[C@H](c3ccc(Cl)cc3)CC2)C(=O)c2ccccc21,Toxoplasma gondii,parasite growth,,"72 h, intracellular",EC50,0.0106 µM
N=C(NCCCCCCNC(=N)NC(=N)Nc1ccc(Cl)cc1)NC(=N)Nc1ccc(Cl)cc1,Acanthamoeba castellanii,"parasite growth, resazurin",,96 h,IC50,5.97 µM
